The subject of one series is L6. In words: Cytotoxicity against rat L6 cells assessed as reduction in cell viability after 70 hrs by resazurin dye based inverted microscopic analysis. The settings on record: L6, 70 h. (Resazurin is reduced to fluorescent resorufin, in cell work by metabolically active cells.)
The next series deals with Trypanosoma cruzi. In words: Growth inhibition of amastigote form of Trypanosoma cruzi Tulahuen C2C4 expressing LacZ infected in rat L6 cells assessed as reduction in parasitic growth incubated for 96 hra by CPRG/Nonidet reagent based inverted microscopic analysis. The series is classed as functional, organism-based. The method in brief: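 Intracellular amastigotes of T. cruzi Tulahuen C4 strain were tested in vitro for growth inhibition. IC50 values are in µM, given as the mean of two independent assays or the mean of three independent assays ± SD.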

Series [1] can be described thus: Selectivity index, ratio of IC50 for cytotoxicity against rat L6 cells to IC50 for growth inhibition of amastigote form of Trypanosoma cruzi Tulahuen C2C4 expressing LacZ infected in rat L6 cells. The settings on record: read-out: Ratio IC50. The series is classed as toxicity, cell-based. The method in brief: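 Selectivity index is calculated as the IC50 for cytotoxicity in uninfected rat skeletal L6 host cells divided by the IC50 against T. cruzi (Tulahuen C4) amastigotes. Both IC50 values are in µM.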

pIC50: −log10 of the molar value.

Drawing on ChEMBL document CHEMBL4699587, “Pyridine-4(1H)-one Alkaloids from Waltheria indica as Antitrypanosomatid Agents” (J Nat Prod, 2020), this text covers IC50 and selectivity ratio for 20 molecules.

By pIC50 is commonly meant −log10 of the IC50, conventionally taken in molar units. `COc1c(C)[nH]c2c(c1=O)[C@@H](CCCCCc1ccccc1)CC[C@H]2OC`: the pIC50 with L6 was 5.74; in the series with Trypanosoma cruzi it was 7.00. For the same molecule, the selectivity ratio in series [1] stood at 13.8.
The matching figures for `CCCCCCCC[C@H]1CC[C@@H](O)c2[nH]c(C)c(OC)c(=O)c21`: 4.58, 5.19 and 4.
In the same order, the values of `COc1c(C)[nH]c(CCCCCCCCCc2ccccc2)cc1=O` are under 4.54, 5.68 and over 13.
The matching figures for `COc1c(C)[nH]c2c(c1=O)[C@@H](CCCCCc1ccccc1)CCC2`: 5.19, 5.89 and 5.
On to `COc1c(C)[nH]c2ccc3c(c2c1=O)[C@@H]1CC[C@H](O)[C@@]3(c2ccccc2)O1`, for which the values for the pIC50 in the series with L6 and with Trypanosoma cruzi were under 4.66 and under 4.70, respectively. Moreover, the selectivity ratio in series [1] was over 1.
In the same order, the values of `COc1ccccc1[C@@]12CC[C@@H](OC1)c1c2ccc2[nH]c(C)c(OC)c(=O)c12` are under 4.59, 4.72 and over 1.
In the same order, the values of `CCCCCCCCc1cccc2[nH]c(C)c(OC)c(=O)c12` are 4.82, 5.00 and 1.5.
As to `COc1ccccc1[C@]12CC[C@H](O[C@@H]1OC)c1c2ccc2[nH]c(C)c(OC)c(=O)c12`, the pIC50 is under 4.62 with L6 and 4.73 in the series on Trypanosoma cruzi. The selectivity ratio in series [1] was over 1.
Take `COc1c(C)n(OC)c2c(c1=O)[C@@H](CCCC[C@H](O)c1ccccc1)CCC2`: the pIC50 in the series with L6 was under 4.59; in the series with Trypanosoma cruzi it was 5.12. Besides, the selectivity ratio in series [1] is over 3.5.
On to `COc1c(C)[nH]c2c(OC)ccc(CCCCCc3ccccc3)c2c1=O`, for which the pIC50 in the series on L6 was under 4.59; with Trypanosoma cruzi, 5.68. Further, in series [1], the selectivity ratio is over 12.5.
In the same order, the values of `COc1c(CO)[nH]c2c(c1=O)[C@H](CCCCCc1ccccc1)CCC2` are under 4.55, 5.15 and over 4.
As for `COc1cc(CCCCCc2ccccc2)c2c(=O)c(OC)c(C)[nH]c2c1OC`, the negative-log IC50 (pIC50) was under 4.64 in the series with L6 and 4.89 with Trypanosoma cruzi. In series [1], the selectivity ratio was over 1.5.
In the case of `COc1ccc(OC)c([C@@]2(O)c3ccc4[nH]c(C)c(OC)c(=O)c4c3[C@@H]3CC[C@H]2O3)c1`, the pIC50 was under 4.60 in the series on L6 and 4.83 in the series on Trypanosoma cruzi. Moreover, the selectivity ratio in series [1] is over 1.
Turning to `COc1c(C)[nH]c2c(c1=O)[C@@H](CCCCCc1ccccc1)CCC2=O`, the values for the pIC50 in the series with L6 and in the series on Trypanosoma cruzi were 4.92 and 6.30, respectively. In addition, the selectivity ratio in series [1] is 24.5.
The matching figures for `COc1c(CO)[nH]c2ccc3c(c2c1=O)[C@@H]1CCC[C@@]3(c2ccccc2)O1`: under 4.66, 4.83 and over 1.5.
With `COc1cc(OC)cc(C2=CCCCc3c2ccc2[nH]c(C)c(OC)c(=O)c32)c1`, the negative logarithm of the IC50 (pIC50) in the series with L6 was under 4.60; with Trypanosoma cruzi, 4.88. In addition, the selectivity ratio in series [1] is over 1.5.
As for `CCCCCCCCCCCCc1cc(=O)c(OC)c(C)[nH]1`, the pIC50 in the series with L6 is under 4.49; in the series on Trypanosoma cruzi, 5.30. Further, the selectivity ratio in series [1] was over 6.
The matching figures for `COc1c(CO)n(OC)c2c(c1=O)[C@H](CCCCCc1ccccc1)CCC2`: under 4.59, 5.41 and over 6.
The matching figures for `COc1c(C)[nH]c2c(c1=O)[C@@H](CCCCCc1ccccc1)CC[C@H]2O`: under 4.55, 6.10 and over 33.
Take `O=C(Cn1ccnc1[N+](=O)[O-])NCc1ccccc1` [BENZNIDAZOLE]: the pIC50 was under 3.46 in the series on L6 and 5.54 in the series on Trypanosoma cruzi. The selectivity ratio in series [1] is over 119.
